# Test results: article PMC9371711 (Proceedings of the National Academy of Sciences of the …, 2022)
# What was measured:
# [1] = system: GBM59; assay: TMZ sensitivity of primary GBM cells, SRB; format: cell-based, human; details: TMZ 2-512 μM, 10% FBS, SRB after 9 days
# [2] = system: TB77 cells; assay: RNA sequencing, whole-transcriptome analysis; format: cell-based, human; details: 30 µM, 24 h; for number of differentially expressed genes vs untreated control: P < 0.01; for number of unique differentially expressed genes: not shared with the other antagonist
# [3] = molecular target: AT2R; details: cited from earlier work; for Kd: read-out: KD (Dissociation constant) for AT2R
# [4] = system: rat AT1R; details: read-out: IC50 at rat AT1R; cited from earlier work
# [5] = system: 8MG, TB26, TB77 GBM cells; assay: Growth of AT2R-expressing GBM cells with AngII and antagonists, low serum; format: cell-based, human; details: 1% FBS, 6 d; for effect of antagonist on AngII-enhanced growth: antagonist 10 μM + 10 nM AngII
# Summary of the method: (§1)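 Cells in 1% FBS received 10 nM AngII, AT1R or AT2R antagonists at 10 μM, each antagonist plus AngII, or both antagonists together. Established lines were read by SRB staining and primary cultures by CCK8, 6 d posttreatment. Values are mean absorbance normalised to untreated control ± SEM. Groups were compared by ANOVA with Tukey's test.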
# [6] = system: U87-GFP/luc tumors; assay: Orthotopic; format: in vivo, BALB/c nude mice
# Summary of the method: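 2 × 10⁵ U87-GFP/luc cells were implanted into the right cerebral cortex. After 7 d, mice were randomised to test compound or vehicle (PBS, 5% DMSO, 5% solutol), n = 6 each, dosed daily i.p. for 14 d. IVIS bioluminescence was imaged twice weekly and body weight tracked. Tumour sections were scored for H&E tumour area, fluorescent integrin β3 intensity and TUNEL intensity.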
# [7] = In vivo brain biodistribution, LC-MS/MS; design: species or system C57BL/6 mice; details: i.v., 30 min after dosing
# [8] = system: U87-GFP/luc tumors; assay: Subcutaneous U87-GFP/luc xenograft model of GBM; format: in vivo, NSG mice
# Summary of the method: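 2 × 10⁶ U87-GFP/luc cells were injected into the flanks of NSG mice. Once tumours were established, mice were randomised to test compound, comparators or vehicle (PBS, 5% DMSO, 5% solutol), n = 7–9 per group, and treated for 21 d. Tumour volume and final tumour weight are reported as mean ± SEM.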
# [9] = system: TB43, TB48, GBM59, GBM96 primary GBM cultures; assay: Proliferation of primary GBM cultures with EMA401, A3E, TMZ, CCK8; format: cell-based, human; details: for sensitivity of GBM96: GBM96 (lacks AGTR1), A3E 10 μM
# [10] = system: TB82; assay: Growth of GBM cells expressing AT1R but not AT2R with AngII, low serum; format: cell-based, human; details: 10 nM AngII, 1% FBS, 6 d
# Summary of the method: as §1
# [11] = system: TB26, TB43, TB48, GBM59, GBM96 primary GBM cultures; assay: Proliferation of AGTR2-expressing primary GBM cultures, CCK8; format: cell-based, human; details: GBM59, 1% serum, CCK8 9 d
# Summary of the method: (§2)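 Primary GBM explants in 1% serum were exposed to test compound at 1, 10 and 30 μM. Viability was read by CCK8 9 d posttreatment. Values are mean A450 normalised to untreated control ± SEM.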
# [12] = system: GBM31; assay: Proliferation of GBM31; format: cell-based, human; details: 1, 10, 30 μM, 1% serum, CCK8 9 d
# Summary of the method: as §2
# [13] = system: hCMEC/D3; assay: Endothelial cell tube formation with GBM-conditioned media; format: cell-based, human; details: 6-h incubation with media of TB77 treated with 30 μM EMA401
# Summary of the method: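 Conditioned media came from untreated TB77 cells or TB77 treated with 10 μM AT1R antagonist and 30 μM test compound. hCMEC/D3 endothelial cells were incubated in these media for 6 h. Read-outs were total segment length (pixels) and number of meshes, as mean ± SEM. Groups were compared by ANOVA with Tukey's multiple comparisons.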
# [14] = cited from earlier work
# [15] = system: GBM96 spheroids; assay: Spheroid invasion in 50% Matrigel; format: cell-based, human; details: GBM96, dose-dependent, area covered by invading cells
# Summary of the method: (§3)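 Primary-cell spheroids were embedded in 50% Matrigel and exposed to test compound. Invasion was followed over time as the area covered by invading cells, by image thresholding. Values are mean area in pixels ± SEM. Groups were compared by ANOVA with Tukey's test.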
# [16] = system: TB77 cells; assay: Muse Annexin V & Dead Cell Assay; format: cell-based, human; details: 10, 30, 50 μM; 24, 48, 72 h; time and dose dependent
# [17] = system: TB48 spheroids; assay: Spheroid invasion in 50% Matrigel; format: cell-based, human; details: TB48, 30 μM
# Summary of the method: as §3
# [18] = system: TB77 cells; assay: TB77 proliferation, CCK8; format: cell-based, human; details: 1, 10, 30 μM, 1% serum, CCK8 9 d posttreatment; P = 0.0011
# [19] = system: TB48, TB77, GBM96 spheroids; assay: 3D spheroid growth, CCK8; format: cell-based, human; details: 10, 30, 50 μM, CCK8 9 d posttreatment
# Summary of the method: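 TB48, TB77 and GBM96 primary cells grown as 3D spheroids were exposed to test compound at 10, 30 and 50 μM. Growth was read by CCK8 9 d posttreatment. Values are mean A450 normalised to untreated control ± SEM. Groups were compared by ANOVA with Tukey's test.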
# [20] = system: TB77 cells; assay: Cell cycle, propidium iodide flow cytometry; format: cell-based, human; details: 10, 30, 50 μM
# [21] = system: caspase-3/7 in TB77 cells; assay: Caspase-Glo 3/7 Assay; format: cell-based, human; details: 30 μM
molecule,measurement,setting,value
"Cn1nnc2c(C(N)=O)ncn2c1=O [TMZ, temozolomide]",sensitivity of GBM59 to TMZ,[1],insensitive
Cc1cc(Cn2cnc3c2C[C@@H](C(=O)O)N(C(=O)C(c2ccccc2)c2ccccc2)C3)ccc1N(C)C [PD123319],number of differentially expressed genes vs untreated control,[2],"2,195 genes"
same,number of unique differentially expressed genes,[2],908 genes
same,Kd,[3],0.0717 µM
same,IC50,[4],210 µM
same,proliferation in the absence of exogenous AngII,"[5]; 10 μM, significant in 8MG and TB77",inhibited the proliferation
same,effect of antagonist on AngII-enhanced growth,[5],blocked the enhanced growth
COc1ccc2c(c1OCc1ccccc1)C[C@@H](C(=O)OCC(=O)NCCCC[C@H](NC(=O)CNC(=O)[C@H](CCCNC(=N)N)NC(=O)[C@H](CO)NC(=O)CNC(=O)CNC(=O)[C@H](Cc1ccc(O)cc1)NC(=O)[C@H](Cc1ccccc1)NC(=O)[C@H](Cc1ccccc1)NC(=O)[C@@H](NC(=O)COC(=O)[C@@H]1Cc3c(ccc(OC)c3OCc3ccccc3)CN1C(=O)C(c1ccccc1)c1ccccc1)[C@@H](C)O)C(=O)N[C@@H](CCCNC(=N)N)C(=O)N[C@@H](CC(N)=O)C(=O)N[C@@H](CC(N)=O)C(=O)N[C@@H](Cc1ccccc1)C(=O)N[C@@H](CCCCNC(=O)COC(=O)[C@@H]1Cc3c(ccc(OC)c3OCc3ccccc3)CN1C(=O)C(c1ccccc1)c1ccccc1)C(=O)N[C@H](C(=O)N[C@@H](CCC(=O)O)C(=O)N[C@@H](CCC(=O)O)C(=O)N[C@@H](Cc1ccc(O)cc1)C(=O)O)[C@@H](C)O)N(C(=O)C(c1ccccc1)c1ccccc1)C2 [A3E],reduction of tumor size vs vehicle control,"[6]; A3E 25.88 mg/kg i.p. daily for 14 d, bioluminescent imaging (IVIS), n = 6",40%
same,integrin β3 staining (angiogenesis) of tumor sections,"[6]; n = 2, P = 0.17",reduction in integrin-β3 staining
same,"apoptosis, TUNEL assay of tumor sections","[6]; n = 3, P = 0.056",apoptosis was enhanced
same,"tumor area, H&E staining, vs saline group","[6]; n = 5, P = 0.084",consistently smaller
same,toxicity by body weight,"[6]; subcutaneous or intracranial models, no significant weight loss over the study",no detectable toxicity
same,"EMA401 metabolite (peak at 3.7 min, m/z 314) in brain samples",[7],not detected
same,"tumor size, volume and weight vs vehicle- or EMA401-treated groups","[8]; A3E 25.88 mg/kg i.p. daily, 21 d, NSG mice",significantly smaller size
same,efficacy compared with TMZ,"[8]; A3E 25.88 mg/kg, TMZ 30 mg/kg, i.p. daily","slightly more effective than TMZ, though this was not significant"
same,antiproliferative effect compared with EMA401,"[9]; A3E 10 μM vs EMA401 30 μM, 1% serum, CCK8 9 d",equivalent inhibition to native EMA401 at a three-fold lower dose
same,sensitivity of GBM96,[9]; EMA401 30 μM,especially sensitive
CCCCc1nc(Cl)c(CO)n1Cc1ccc(-c2ccccc2-c2nn[nH]n2)cc1 [losartan],effect of antagonist on AngII-enhanced growth,[5],no effects were observed
"angiotensin II (DRVYIHPF; Angiotensin-2; UniProt P01019 25-32, looked up) [AngII]",cell growth with exogenous AngII,[10],minimally increased
same,selectivity for AT2R over AT1R,[3],10 fold
same,Kd,[3],0.0016 µM
same,cell growth with exogenous AngII,"[5]; 10 nM AngII, SRB or CCK8",significantly enhanced
COc1ccc2c(c1OCc1ccccc1)C[C@@H](C(=O)O)N(C(=O)C(c1ccccc1)c1ccccc1)C2 [EMA401],growth inhibition of TMZ-insensitive GBM59,[11],efficiently inhibited
same,number of differentially expressed genes vs untreated control,[2],"5,498 genes"
same,down-regulation of FGF18,[2]; RNA-seq,2.7 fold
same,down-regulation of G6PD,[2]; RNA-seq,1.26 fold
same,down-regulation of PDK2,[2]; RNA-seq,1.29 fold
same,down-regulation of PDK4,[2]; RNA-seq,1.29 fold
same,down-regulation of PIDD1,[2]; RNA-seq,1.3 fold
same,down-regulation of TKT,[2]; RNA-seq,1.33 fold
same,up-regulation of CASP3,[2]; RNA-seq,1.43 fold
same,up-regulation of MAP2K3,[2]; RNA-seq,1.7 fold
same,up-regulation of NFKB2,[2]; RNA-seq,1.5 fold
same,up-regulation of RelB,[2]; RNA-seq,2.4 fold
same,up-regulation of TNFRSF21,[2]; RNA-seq,1.5 fold
same,number of unique differentially expressed genes,[2],"4,211 genes"
same,sensitivity of GBM31 to growth inhibition,[12],insensitive
same,IC50,[4],408 µM
same,total segment length of endothelial tubes,[13],significantly reduced
same,blood-brain barrier penetration,[14],inability of EMA401 to penetrate the blood–brain barrier
same,"EMA401 metabolite (peak at 3.7 min, m/z 314) in brain samples",[7],a metabolite was identified
same,spheroid invasiveness,[15],significantly reduced the invasiveness
same,early apoptotic cells,[16],significant increase in early apoptotic cells
same,spheroid invasiveness,[17],significantly reduced
same,growth inhibition compared with PD123319,[18],significantly more potent growth inhibition than PD123319
same,spheroid growth sensitivity,[19],sensitive
same,antiproliferative potency compared with TMZ,"[9]; EMA401 30 μM, TMZ 30 μM, 1% serum, CCK8 9 d",greater potency than TMZ
same,sensitivity of GBM96,[9]; EMA401 30 μM,especially sensitive
same,cell-cycle parameters,[20],No changes in cell-cycle parameters
same,enhancement of caspase-3/7 activation,"[21]; 24 h, luminescence, P < 0.0001",30%
same,caspase-3/7 activation,[21]; 48 h,returned to baseline levels
